Test results as given in ChEMBL document CHEMBL3400126, “Benzo-fused lactams from a diversity-oriented synthesis (DOS) library as inhibitors of scavenger receptor BI (SR-BI)-mediated lipid uptake” (Bioorg Med Chem Lett, 2015).
pIC50: −log10 of the molar value.

Experiments:
[1] = test system: CHO; test: Cytotoxicity against CHO cells after 24 hrs by CellTiterGlo assay; type: cell-based, Cricetulus griseus; conditions: chinese hamster
In short: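 IdlA[mSR-BI] cells (CHO overexpressing mouse SR-BI) incubated with compound for 24 h; cellular ATP levels read by CellTiter-Glo luminescence.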

[2] = target: T1, Scavenger receptor class B member 1 (Mus musculus, UniProt Q61009); test: Inhibition of mouse SR-B1 overexpressed in CHO cells assessed as inhibition of transfer of the fluorescent lipid DiI from HDL particles to cells after 3 hrs; type: cell-based
T1 sequence (Q61009 whole entry): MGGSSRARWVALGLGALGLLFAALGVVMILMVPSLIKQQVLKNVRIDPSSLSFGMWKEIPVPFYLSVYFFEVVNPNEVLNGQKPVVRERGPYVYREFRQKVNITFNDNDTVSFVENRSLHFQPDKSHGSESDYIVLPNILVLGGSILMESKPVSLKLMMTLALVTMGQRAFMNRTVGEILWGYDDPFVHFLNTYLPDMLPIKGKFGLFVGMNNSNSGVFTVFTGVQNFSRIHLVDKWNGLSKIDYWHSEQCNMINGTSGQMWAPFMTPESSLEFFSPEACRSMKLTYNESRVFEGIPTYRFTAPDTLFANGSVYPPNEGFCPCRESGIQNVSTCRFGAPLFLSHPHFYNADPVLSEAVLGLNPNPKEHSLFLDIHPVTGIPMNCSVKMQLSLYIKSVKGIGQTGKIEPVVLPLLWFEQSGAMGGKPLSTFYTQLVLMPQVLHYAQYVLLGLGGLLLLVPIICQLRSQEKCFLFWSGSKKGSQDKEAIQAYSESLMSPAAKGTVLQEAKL
In short: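 Primary assay: uptake of fluorescent lipid DiI from DiI-labeled HDL particles into IdlA[mSR-BI] cells, i.e. CHO cells overexpressing mouse SR-BI. Read-out is cell-associated DiI fluorescence. Compounds that quenched DiI-HDL fluorescence in a dose-dependent manner were excluded by counterscreen. 1 μM BLT-1 served as positive control.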

SMILES | Activity [1] | pIC50 [2]
C[C@@H]1CN([C@H](C)CO)C(=O)c2cc(NC(=O)C3CC3)ccc2O[C@H]1CN(C)S(=O)(=O)c1ccc(Cl)cc1 | Non-toxic | 5.68
C[C@@H]1CN([C@@H](C)CO)C(=O)c2cc(NC(=O)Cc3cn(C)c4ccccc34)ccc2O[C@H]1CN(C)S(=O)(=O)c1ccc(Cl)cc1 | Non-toxic | 6.04
C[C@@H]1CN([C@H](C)CO)C(=O)c2cc(NC(=O)C3CCCCC3)ccc2O[C@H]1CN(C)S(=O)(=O)c1cccc(Cl)c1 | Non-toxic | 
C[C@@H]1CN([C@H](C)CO)C(=O)c2cc(NC(=O)Cc3cn(C)c4ccccc34)ccc2O[C@H]1CN(C)Cc1ccc2c(c1)OCO2 | Non-toxic | 6.05
C[C@@H]1CN([C@H](C)CO)C(=O)c2cc(NC(=O)Cn3cnnn3)ccc2O[C@H]1CN(C)S(=O)(=O)c1ccc(Cl)cc1 | Non-toxic | 5.00
C[C@@H]1CN([C@H](C)CO)C(=O)c2cc(NS(C)(=O)=O)ccc2O[C@H]1CN(C)S(=O)(=O)c1ccc(Cl)cc1 | Non-toxic | 5.80
C[C@@H]1CN([C@@H](C)CO)C(=O)c2cc(NC(=O)Cc3cn(C)c4ccccc34)ccc2O[C@@H]1CN(C)S(=O)(=O)c1ccc(Cl)cc1 | Non-toxic | 5.00
C[C@@H]1CN([C@H](C)CO)C(=O)c2cc(NC(=O)NC3CCCCC3)ccc2O[C@H]1CN(C)S(=O)(=O)c1ccc(Cl)cc1 | Non-toxic | 6.46
COC[C@@H](C)N1C[C@@H](C)[C@H](CN(C)S(=O)(=O)c2ccc(Cl)cc2)Oc2ccc(NC(=O)NC(C)C)cc2C1=O | Non-toxic | 5.10
C[C@@H]1CN([C@H](C)CO)C(=O)c2cc(NS(=O)(=O)c3ccc(F)cc3)ccc2O[C@H]1CN(C)S(=O)(=O)c1ccc(Cl)cc1 | Non-toxic | 4.85
C[C@@H]1CN([C@H](C)CO)C(=O)c2cc(NC(=O)Cc3cn(C)c4ccccc34)ccc2O[C@@H]1CN(C)S(=O)(=O)c1ccc(Cl)cc1 | Non-toxic | 
C[C@@H]1CN([C@H](C)CO)C(=O)c2cc(NS(=O)(=O)c3ccccc3)ccc2O[C@H]1CN(C)S(=O)(=O)c1ccc(Cl)cc1 | Non-toxic | 5.49
C[C@@H]1CN([C@H](C)CO)C(=O)c2cc(NC(=O)Cc3cn(C)c4ccccc34)ccc2O[C@H]1CN(C)Cc1ccncc1 | Non-toxic | 5.89
Cc1noc(C)c1S(=O)(=O)Nc1ccc2c(c1)C(=O)N([C@H](C)CO)C[C@@H](C)[C@H](CN(C)S(=O)(=O)c1ccc(Cl)cc1)O2 | Non-toxic | 6.72
C[C@@H]1CN([C@H](C)CO)C(=O)c2cc(NC(=O)Cc3cn(C)c4ccccc34)ccc2O[C@H]1CN(C)Cc1ccccc1 | Non-toxic | 5.80
C[C@@H]1CN([C@H](C)CO)C(=O)c2cc(NC(=O)Cc3cn(C)c4ccccc34)ccc2O[C@H]1CN(C)CC1CCCCC1 | Non-toxic | 5.04
C[C@@H]1CN([C@H](C)CO)C(=O)c2cc(NC(=O)Nc3ccc(F)cc3)ccc2O[C@H]1CN(C)S(=O)(=O)c1ccc(Cl)cc1 | Non-toxic | 7.04
C[C@@H]1CN([C@H](C)CO)C(=O)c2cc(NC(=O)CCCN(C)C)ccc2O[C@H]1CN(C)S(=O)(=O)c1ccc(Cl)cc1 | Non-toxic | < 4.60
C[C@@H]1CN([C@H](C)CO)C(=O)c2cc(NC(=O)Cc3cn(C)c4ccccc34)ccc2O[C@H]1CN(C)Cc1ccc(C(F)(F)F)cc1 | Non-toxic | 6.19
C[C@@H]1CN([C@H](C)CO)C(=O)c2cc(NC(=O)CCN3CCOCC3)ccc2O[C@H]1CN(C)S(=O)(=O)c1ccc(Cl)cc1 | Non-toxic | 5.30
COc1ccc(CN(C)C[C@@H]2Oc3ccc(NC(=O)Cc4cn(C)c5ccccc45)cc3C(=O)N([C@H](C)CO)C[C@H]2C)cc1 | Non-toxic | 5.59
C[C@H]1CN([C@@H](C)CO)C(=O)c2cc(NC(=O)Cc3cn(C)c4ccccc34)ccc2O[C@@H]1CN(C)S(=O)(=O)c1ccc(Cl)cc1 | Non-toxic | 4.76
CNC[C@@H]1Oc2ccc(NC(=O)Cc3cn(C)c4ccccc34)cc2C(=O)N([C@H](C)CO)C[C@H]1C | Non-toxic | < 4.60
C[C@@H]1CN([C@H](C)CO)C(=O)c2cc(N(C)C)ccc2O[C@H]1CN(C)S(=O)(=O)c1ccc(Cl)cc1 | Non-toxic | 6.20

SMILES | Activity [1] | pIC50 [2]
C[C@@H]1CN([C@H](C)CO)C(=O)c2cc(NC(=O)C3CCCCC3)ccc2O[C@H]1CN(C)C(=O)c1ccc(Cl)cc1 | Non-toxic | < 4.60
C[C@@H]1CN([C@H](C)CO)C(=O)c2cc(NC(=O)Cc3cn(C)c4ccccc34)ccc2O[C@H]1CN(C)S(=O)(=O)c1cccs1 | Non-toxic | 5.62
CC(C)NC(=O)Nc1ccc2c(c1)C(=O)N(C(C)C)C[C@@H](C)[C@H](CN(C)S(=O)(=O)c1ccc(Cl)cc1)O2 | Non-toxic | 5.00
C[C@@H]1CN([C@H](C)CO)C(=O)c2cc(NC(=O)Nc3ccccc3)ccc2O[C@H]1CN(C)S(=O)(=O)c1ccc(Cl)cc1 | Non-toxic | < 4.60
C[C@@H]1CN([C@H](C)CO)C(=O)c2cc(NC(=O)Cc3cn(C)c4ccccc34)ccc2O[C@H]1CN(C)C(=O)NC1CCCCC1 | Non-toxic | 5.04
C[C@@H]1CN([C@H](C)CO)C(=O)c2cc(NC(=O)C3CCCCC3)ccc2O[C@H]1CN(C)S(=O)(=O)c1ccccc1Cl | Non-toxic | 6.74
C[C@@H]1CN([C@H](C)CO)C(=O)c2cc(NC(=O)Cc3cn(C)c4ccccc34)ccc2O[C@H]1CN(C)C | Non-toxic | 4.74
C[C@@H]1CN([C@H](C)CO)C(=O)c2cc(NC(=O)CCC(F)(F)F)ccc2O[C@H]1CN(C)S(=O)(=O)c1ccc(Cl)cc1 | Non-toxic | 6.59
CC(C)NC(=O)Nc1cccc2c1O[C@@H](CN(C)S(=O)(=O)c1ccc(Cl)cc1)[C@H](C)CN([C@H](C)CO)C2=O | Non-toxic | < 4.60
C[C@@H]1CN([C@H](C)CN)C(=O)c2cc(NC(=O)Cc3cn(C)c4ccccc34)ccc2O[C@H]1CN(C)S(=O)(=O)c1ccc(Cl)cc1 | Non-toxic | < 4.60
C[C@@H]1CN([C@H](C)CN(C)C)C(=O)c2cc(NC(=O)Cc3cn(C)c4ccccc34)ccc2O[C@H]1CN(C)S(=O)(=O)c1ccc(Cl)cc1 | Non-toxic | < 4.60
Cc1noc(C)c1NC(=O)Nc1ccc2c(c1)C(=O)N([C@H](C)CO)C[C@@H](C)[C@H](CN(C)S(=O)(=O)c1ccc(Cl)cc1)O2 | Non-toxic | 5.15
C[C@@H]1CN([C@H](C)CO)C(=O)c2cc(NC(=O)Cc3cn(C)c4ccccc34)ccc2O[C@H]1CN(C)Cc1ccc(Cl)c(Cl)c1 | Non-toxic | < 4.60
C[C@H]1CN([C@@H](C)CO)C(=O)c2cc(NC(=O)Cc3cn(C)c4ccccc34)ccc2O[C@H]1CN(C)S(=O)(=O)c1ccc(Cl)cc1 | Non-toxic | 4.91
C[C@@H]1CN([C@H](C)CO)C(=O)c2cc(NC(=O)Cc3cn(C)c4ccccc34)ccc2O[C@H]1CN(C)S(=O)(=O)c1ccccc1 | Non-toxic | 6.66
C[C@@H]1CN([C@H](C)CO)C(=O)c2cc(NC(=O)C3CCCCC3)ccc2O[C@H]1CN(C)S(=O)(=O)c1ccc(Cl)cc1 | Non-toxic | 7.27
C[C@@H]1CN([C@H](C)CO)C(=O)c2cc(NC(=O)C3CCOCC3)ccc2O[C@H]1CN(C)S(=O)(=O)c1ccc(Cl)cc1 | Non-toxic | < 4.60
COc1ccc(NC(=O)Nc2ccc3c(c2)C(=O)N([C@H](C)CO)C[C@@H](C)[C@H](CN(C)S(=O)(=O)c2ccc(Cl)cc2)O3)cc1 | Non-toxic | 6.52
C[C@@H]1CN([C@H](C)CO)C(=O)c2cc(NC(=O)Cc3cn(C)c4ccccc34)ccc2O[C@H]1CN(C)S(C)(=O)=O | Non-toxic | 5.00
C[C@@H]1CN([C@H](C)CO)C(=O)c2cc(NC(=O)Cc3cn(C)c4ccccc34)ccc2O[C@H]1CN(C)C(=O)Nc1ccccc1 | Non-toxic | 5.31
C[C@@H]1CN([C@H](C)CO)C(=O)c2cc(NC(=O)Cc3cn(C)c4ccccc34)ccc2O[C@H]1CN(C)S(=O)(=O)c1ccc(F)cc1 | Non-toxic | 6.25
COc1ccc(S(=O)(=O)N(C)C[C@@H]2Oc3ccc(NC(=O)Cc4cn(C)c5ccccc45)cc3C(=O)N([C@H](C)CO)C[C@H]2C)cc1 | Non-toxic | 5.70
C[C@H](CO)N1C[C@H](C)[C@H](CN(C)S(=O)(=O)c2ccc(Cl)cc2)Oc2ccc(NC(=O)Cc3cn(C)c4ccccc34)cc2C1=O | Non-toxic | < 4.60
